Measurements reported in ChEMBL document CHEMBL4043093, “2-Oxo-3, 4-dihydropyrimido[4, 5-d]pyrimidinyl derivatives as new irreversible pan fibroblast growth factor receptor (FGFR) inhibitors” (Eur J Med Chem, 2017).

How the values were obtained:
[1] = Antiproliferative activity against human FGFR2-amplified SUM52 cells after 5 days by SRB assay; settings: SUM52, 120 h
[2] = test system: Tyrosine-protein kinase ABL1 (Homo sapiens), P00519 [F317I]; assay: Inhibition of human non-phosphorylated ABL1 F317I mutant (S229 to K512 residues) expressed in HEK293 cells assessed as residual activity at 1000 nM after 30 mins by Kinomescan method relative to control; type: cell-based
Method in brief: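 KINOMEscan binding panel of 456 kinases, with the test compound at a single concentration of 1 µM. Read-out is Percent Control.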

[3] = molecular target: Atypical kinase COQ8A, mitochondrial (Homo sapiens) (UniProt Q8NI60); assay: Inhibition of wild-type human […] ADCK3 (M280 to Q647 residues) expressed in Escherichia coli BL21 assessed as residual activity at 1000 nM after 30 mins by Kinomescan method relative to control
Method in brief: (§1)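 Single-point screen at a fixed 1 µM, run within a 456-kinase DiscoveRx KINOMEscan panel. Each kinase's read-out is Percent Control, i.e. signal relative to a control without compound. Hits were scored by a Percent Control < 35 cut-off, and an S(35) selectivity score was calculated across the non-mutant kinases.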

[4] = molecular target: Calcium/calmodulin-dependent protein kinase type 1G (Homo sapiens) (UniProt Q96NX5); assay: Inhibition of wild-type human partial length CAMK1G (M1 to A342 residues) expressed in Escherichia coli BL21 assessed as residual activity at 1000 nM after 30 mins by Kinomescan method relative to control
[5] = molecular target: Cyclin-dependent kinase 11B (Homo sapiens) (UniProt P21127); assay: Inhibition of wild-type human partial length CDK11 (M1 to N360 residues) expressed in Escherichia coli BL21 assessed as residual activity at 1000 nM after […] by Kinomescan method relative to control
[6] = molecular target: Cyclin-dependent kinase 5 (Homo sapiens) (UniProt Q00535); assay: Inhibition of wild-type human full length CDK5 (M1 to P292 residues) expressed in Escherichia coli BL21 assessed as residual activity at 1000 nM after 30 mins by Kinomescan method relative to control; method in brief: as §1
Chain of Cyclin-dependent kinase 5 (Homo sapiens) (Q00535 whole entry, looked up, the tested form may be a part): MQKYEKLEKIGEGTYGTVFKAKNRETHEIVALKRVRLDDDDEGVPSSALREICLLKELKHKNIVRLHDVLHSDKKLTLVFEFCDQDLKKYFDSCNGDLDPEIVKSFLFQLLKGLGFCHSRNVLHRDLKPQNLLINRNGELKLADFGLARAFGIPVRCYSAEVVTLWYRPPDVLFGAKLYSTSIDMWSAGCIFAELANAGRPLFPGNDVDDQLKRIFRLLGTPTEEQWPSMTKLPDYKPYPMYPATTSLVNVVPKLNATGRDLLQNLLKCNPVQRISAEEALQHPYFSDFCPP

[7] = molecular target: Macrophage colony-stimulating factor 1 receptor (Homo sapiens) (UniProt P07333); assay: Inhibition of wild-type human partial length autoinhibited CSF1R (Y538 to S939 residues) expressed in HEK293 cells assessed as residual activity at 1000 nM after 30 mins by Kinomescan method relative to control; type: cell-based
[8] = molecular target: Death-associated protein kinase 2 (Homo sapiens) (UniProt Q9UIK4); assay: Inhibition of wild-type human full length DAPK2 (M1 to S370 residues) expressed in Escherichia coli BL21 assessed as residual activity at 1000 nM after 30 mins by Kinomescan method relative to control
Method in brief: (§2)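 Single-concentration screen at 1 µM across a 456-kinase KINOMEscan panel. The read-out is Percent Control for each kinase.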

[9] = molecular target: Dual specificity tyrosine-phosphorylation-regulated kinase 2 (Homo sapiens) (UniProt Q92630); assay: Inhibition of wild-type human full length DYRK2 (M1 to S528 residues) expressed in HEK293 cells assessed as residual activity at 1000 nM after 30 mins by Kinomescan method relative to control; type: cell-based; method in brief: as §2
Chain of Dual specificity tyrosine-phosphorylation-regulated kinase 2 (Homo sapiens) (Q92630 whole entry, the tested form may be a part): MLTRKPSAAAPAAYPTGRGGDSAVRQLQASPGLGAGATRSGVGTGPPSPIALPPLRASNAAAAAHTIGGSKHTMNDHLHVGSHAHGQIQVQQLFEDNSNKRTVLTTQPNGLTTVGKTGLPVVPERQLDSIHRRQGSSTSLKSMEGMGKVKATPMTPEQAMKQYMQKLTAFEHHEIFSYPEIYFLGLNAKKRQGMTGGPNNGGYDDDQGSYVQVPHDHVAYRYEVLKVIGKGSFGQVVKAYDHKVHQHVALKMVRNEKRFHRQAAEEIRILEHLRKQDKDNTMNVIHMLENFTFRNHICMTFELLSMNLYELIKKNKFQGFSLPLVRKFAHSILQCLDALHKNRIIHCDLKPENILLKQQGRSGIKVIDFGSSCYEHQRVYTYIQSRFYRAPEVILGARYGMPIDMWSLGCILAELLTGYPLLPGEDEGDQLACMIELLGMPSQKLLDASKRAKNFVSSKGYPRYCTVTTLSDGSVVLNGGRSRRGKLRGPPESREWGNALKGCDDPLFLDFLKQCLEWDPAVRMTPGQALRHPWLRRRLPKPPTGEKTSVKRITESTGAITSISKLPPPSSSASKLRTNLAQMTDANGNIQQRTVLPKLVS

[10] = molecular target: Ephrin type-B receptor 6 (Homo sapiens) (UniProt O15197); assay: Inhibition of wild-type human partial length EPHB6 (Q634 to P948 residues) expressed in HEK293 cells assessed as residual activity at 1000 nM after 30 mins by Kinomescan method relative to control; type: cell-based
[11] = molecular target: G protein-coupled receptor kinase 3 (Homo sapiens) (UniProt P35626); assay: Inhibition of wild-type human full length GRK3 (M1 to L688 residues) expressed in HEK293 cells assessed as residual activity at 1000 nM after 30 mins by Kinomescan method relative to control; type: cell-based; method in brief: as §2
Chain of G protein-coupled receptor kinase 3 (Homo sapiens) (P35626 whole entry, the tested form may be a part): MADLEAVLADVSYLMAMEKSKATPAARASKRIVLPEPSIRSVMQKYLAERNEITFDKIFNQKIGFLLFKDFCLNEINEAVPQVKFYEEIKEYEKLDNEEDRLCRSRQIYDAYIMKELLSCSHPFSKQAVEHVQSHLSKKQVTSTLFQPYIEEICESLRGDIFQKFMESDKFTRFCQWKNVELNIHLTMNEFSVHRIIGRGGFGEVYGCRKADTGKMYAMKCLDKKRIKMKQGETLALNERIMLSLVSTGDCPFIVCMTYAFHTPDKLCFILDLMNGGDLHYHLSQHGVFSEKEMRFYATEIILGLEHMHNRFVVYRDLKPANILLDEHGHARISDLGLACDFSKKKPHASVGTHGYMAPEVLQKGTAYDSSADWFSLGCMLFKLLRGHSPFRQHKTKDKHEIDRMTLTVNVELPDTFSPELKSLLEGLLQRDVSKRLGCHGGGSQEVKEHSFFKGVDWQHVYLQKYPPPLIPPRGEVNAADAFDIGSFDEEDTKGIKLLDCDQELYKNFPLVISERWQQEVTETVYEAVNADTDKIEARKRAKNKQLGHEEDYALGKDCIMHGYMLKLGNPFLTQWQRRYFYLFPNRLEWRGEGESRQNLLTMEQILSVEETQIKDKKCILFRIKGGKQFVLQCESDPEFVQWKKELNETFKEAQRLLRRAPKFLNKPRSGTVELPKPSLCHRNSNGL

[12] = molecular target: Mitogen-activated protein kinase 10 (Homo sapiens) (UniProt P53779); assay: Inhibition of wild-type human partial length JNK3 (V28 to Q422 residues) expressed in HEK293 cells assessed as residual activity at 1000 nM after 30 mins by Kinomescan method relative to control; type: cell-based
[13] = molecular target: Mast/stem cell growth factor receptor Kit (Homo sapiens) (UniProt P10721); assay: Inhibition of wild-type human partial length autoinhibited KIT (Y545 to D952 residues) expressed in HEK293 cells assessed as residual activity at 1000 nM after 30 mins by Kinomescan method relative to control; type: cell-based
Chain of Mast/stem cell growth factor receptor Kit (Homo sapiens) (P10721 whole entry, the tested form may be a part): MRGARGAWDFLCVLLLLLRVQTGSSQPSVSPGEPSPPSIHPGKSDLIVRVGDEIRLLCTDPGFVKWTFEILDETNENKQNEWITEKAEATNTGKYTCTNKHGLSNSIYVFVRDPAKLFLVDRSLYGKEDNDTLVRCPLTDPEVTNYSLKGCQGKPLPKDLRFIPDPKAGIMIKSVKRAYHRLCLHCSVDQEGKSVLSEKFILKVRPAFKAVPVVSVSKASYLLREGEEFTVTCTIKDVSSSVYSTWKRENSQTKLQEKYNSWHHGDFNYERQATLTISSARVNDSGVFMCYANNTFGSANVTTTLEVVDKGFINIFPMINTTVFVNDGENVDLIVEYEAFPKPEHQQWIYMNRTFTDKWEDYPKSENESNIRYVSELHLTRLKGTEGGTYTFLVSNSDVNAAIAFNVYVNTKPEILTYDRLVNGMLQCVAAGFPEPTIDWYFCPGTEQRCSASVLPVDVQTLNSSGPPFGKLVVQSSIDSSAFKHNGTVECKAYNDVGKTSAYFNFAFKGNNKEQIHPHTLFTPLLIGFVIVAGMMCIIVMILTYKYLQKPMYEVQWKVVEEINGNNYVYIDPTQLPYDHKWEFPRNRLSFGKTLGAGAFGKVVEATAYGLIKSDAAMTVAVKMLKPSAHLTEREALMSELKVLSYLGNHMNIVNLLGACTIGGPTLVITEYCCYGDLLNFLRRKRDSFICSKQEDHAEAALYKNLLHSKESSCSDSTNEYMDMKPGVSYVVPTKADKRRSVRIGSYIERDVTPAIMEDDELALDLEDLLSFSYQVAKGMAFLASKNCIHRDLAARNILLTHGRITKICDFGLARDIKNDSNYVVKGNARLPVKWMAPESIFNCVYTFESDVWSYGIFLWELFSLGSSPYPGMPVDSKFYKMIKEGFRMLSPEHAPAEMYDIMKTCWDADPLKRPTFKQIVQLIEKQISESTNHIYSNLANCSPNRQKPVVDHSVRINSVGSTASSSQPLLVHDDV

[14] = molecular target: Serine/threonine-protein kinase LATS1 (Homo sapiens) (UniProt O95835); assay: Inhibition of wild-type human partial length LATS1 (Q678 to V1130 residues) expressed in Escherichia coli BL21 assessed as residual activity at 1000 nM after 30 mins by Kinomescan method relative to control
[15] = molecular target: Tyrosine-protein kinase Lck (Homo sapiens) (UniProt P06239); assay: Inhibition of wild-type human partial length LCK (R207 to P509 residues) expressed in Escherichia coli BL21 assessed as residual activity at 1000 nM after 30 mins by Kinomescan method relative to control
[16] = molecular target: Serine/threonine-protein kinase 10 (Homo sapiens) (UniProt O94804); assay: Inhibition of wild-type human partial length LOK (E16 to V314 residues) expressed in Escherichia coli BL21 assessed as residual activity at 1000 nM after 30 mins by Kinomescan method relative to control
[17] = molecular target: Serine/threonine-protein kinase 38-like (Homo sapiens) (UniProt Q9Y2H1); assay: Inhibition of wild-type human partial length NDR2 (N34 to E447 residues) expressed in Escherichia coli BL21 assessed as residual activity at 1000 nM after 30 mins by Kinomescan method relative to control
[18] = molecular target: Serine/threonine-protein kinase Nek5 (Homo sapiens) (UniProt Q6P3R8); assay: Inhibition of wild-type human partial length NEK5 (M1 to M279 residues) expressed in Escherichia coli BL21 assessed as residual activity at 1000 nM after 30 mins by Kinomescan method relative to control
Chain of Serine/threonine-protein kinase Nek5 (Homo sapiens) (Q6P3R8 whole entry, the tested form may be a part): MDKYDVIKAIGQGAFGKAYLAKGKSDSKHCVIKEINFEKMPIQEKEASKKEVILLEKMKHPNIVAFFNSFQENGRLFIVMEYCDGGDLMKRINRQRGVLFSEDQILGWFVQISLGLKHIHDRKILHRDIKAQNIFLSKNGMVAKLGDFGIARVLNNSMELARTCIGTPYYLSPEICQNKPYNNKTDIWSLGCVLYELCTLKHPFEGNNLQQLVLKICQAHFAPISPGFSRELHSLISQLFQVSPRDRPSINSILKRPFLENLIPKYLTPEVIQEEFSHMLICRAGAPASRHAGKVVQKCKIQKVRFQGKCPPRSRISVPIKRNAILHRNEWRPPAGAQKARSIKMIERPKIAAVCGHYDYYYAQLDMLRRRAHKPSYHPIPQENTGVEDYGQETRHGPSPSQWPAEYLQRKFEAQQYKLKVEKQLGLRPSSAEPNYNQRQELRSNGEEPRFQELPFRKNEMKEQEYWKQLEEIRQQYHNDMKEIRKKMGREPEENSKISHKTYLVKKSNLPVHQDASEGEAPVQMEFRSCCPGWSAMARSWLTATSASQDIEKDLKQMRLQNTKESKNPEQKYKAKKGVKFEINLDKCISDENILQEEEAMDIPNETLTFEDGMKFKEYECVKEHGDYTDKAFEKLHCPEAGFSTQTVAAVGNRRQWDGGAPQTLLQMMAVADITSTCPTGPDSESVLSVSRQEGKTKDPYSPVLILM

[19] = molecular target: Protein kinase C iota type (Homo sapiens) (UniProt P41743); assay: Inhibition of wild-type human partial length PRKCI (H215 to V587 residues) expressed in HEK293 cells assessed as residual activity at 1000 nM after 30 mins by Kinomescan method relative to control; type: cell-based
Chain of Protein kinase C iota type (Homo sapiens) (P41743 whole entry, the tested form may be a part): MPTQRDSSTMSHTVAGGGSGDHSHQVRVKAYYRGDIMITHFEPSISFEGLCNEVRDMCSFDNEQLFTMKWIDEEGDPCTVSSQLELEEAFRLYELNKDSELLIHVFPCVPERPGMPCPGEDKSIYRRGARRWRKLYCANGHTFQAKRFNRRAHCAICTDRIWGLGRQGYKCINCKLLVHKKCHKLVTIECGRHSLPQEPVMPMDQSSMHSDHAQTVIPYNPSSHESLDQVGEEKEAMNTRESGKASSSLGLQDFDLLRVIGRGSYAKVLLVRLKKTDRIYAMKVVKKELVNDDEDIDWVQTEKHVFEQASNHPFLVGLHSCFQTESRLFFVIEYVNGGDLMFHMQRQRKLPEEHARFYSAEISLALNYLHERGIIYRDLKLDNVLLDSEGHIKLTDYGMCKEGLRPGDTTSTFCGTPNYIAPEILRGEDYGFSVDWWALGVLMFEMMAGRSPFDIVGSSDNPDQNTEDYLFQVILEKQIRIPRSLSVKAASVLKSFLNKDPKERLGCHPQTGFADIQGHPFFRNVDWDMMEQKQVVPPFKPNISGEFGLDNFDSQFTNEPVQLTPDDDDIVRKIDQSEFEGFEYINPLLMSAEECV

[20] = molecular target: Ribosomal protein S6 kinase alpha-3 (Homo sapiens) (UniProt P51812); assay: Inhibition of wild-type human partial length N-terminal RSK3 kinase domain 1 (M1 to Q385 residues) expressed in Escherichia coli BL21 assessed as residual activity at 1000 nM after 30 mins by Kinomescan method relative to control
[21] = molecular target: Serine/threonine-protein kinase SBK1 (Homo sapiens) (UniProt Q52WX2); assay: Inhibition of wild-type human partial length SBK1 (P23 to P348 residues) expressed in HEK293 cells assessed as residual activity at 1000 nM after 30 mins by Kinomescan method relative to control; type: cell-based
Chain of Serine/threonine-protein kinase SBK1 (Homo sapiens) (Q52WX2 whole entry, the tested form may be a part): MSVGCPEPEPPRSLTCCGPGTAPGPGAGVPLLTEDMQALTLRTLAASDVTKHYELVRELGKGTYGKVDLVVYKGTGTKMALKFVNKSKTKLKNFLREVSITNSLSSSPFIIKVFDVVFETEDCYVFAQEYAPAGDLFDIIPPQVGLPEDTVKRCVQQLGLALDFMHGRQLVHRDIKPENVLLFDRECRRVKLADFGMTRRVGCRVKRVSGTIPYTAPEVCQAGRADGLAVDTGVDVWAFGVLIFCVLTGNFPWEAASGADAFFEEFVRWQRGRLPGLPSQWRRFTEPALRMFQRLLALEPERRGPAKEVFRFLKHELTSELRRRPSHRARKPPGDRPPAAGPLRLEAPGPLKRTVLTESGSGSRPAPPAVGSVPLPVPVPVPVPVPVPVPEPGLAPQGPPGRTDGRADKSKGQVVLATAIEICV

[22] = molecular target: Serine/threonine-protein kinase Sgk3 (Homo sapiens) (UniProt Q96BR1); assay: Inhibition of wild-type human partial length SGK3 (M119 to L496 residues) expressed in HEK293 cells assessed as residual activity at 1000 nM after 30 mins by Kinomescan method relative to control; type: cell-based
Chain of Serine/threonine-protein kinase Sgk3 (Homo sapiens) (Q96BR1 whole entry, the tested form may be a part): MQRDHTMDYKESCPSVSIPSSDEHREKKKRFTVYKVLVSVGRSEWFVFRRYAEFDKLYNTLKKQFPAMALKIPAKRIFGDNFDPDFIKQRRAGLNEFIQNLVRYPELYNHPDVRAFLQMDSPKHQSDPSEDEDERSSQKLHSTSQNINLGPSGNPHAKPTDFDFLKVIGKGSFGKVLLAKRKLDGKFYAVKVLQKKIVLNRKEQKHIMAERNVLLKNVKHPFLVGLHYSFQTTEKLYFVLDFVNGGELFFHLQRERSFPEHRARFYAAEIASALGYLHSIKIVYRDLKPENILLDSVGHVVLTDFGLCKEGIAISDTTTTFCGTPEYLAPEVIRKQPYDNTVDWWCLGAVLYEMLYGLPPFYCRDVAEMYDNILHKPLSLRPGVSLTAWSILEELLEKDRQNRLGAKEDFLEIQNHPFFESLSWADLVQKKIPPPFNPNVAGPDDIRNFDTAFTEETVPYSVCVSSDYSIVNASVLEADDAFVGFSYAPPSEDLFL

COc1cc(OC)c(Cl)c(N2Cc3cnc(Nc4ccc(F)cc4)nc3N(C3CCN(C(=O)/C=C/CN(C)C)CC3)C2=O)c1Cl
IC50 [1]: 0.77 nM | Activity [2]: 100% | Activity [3]: 100% | Activity [4]: 100% | Activity [5]: 79% | Activity [6]: 100% | Activity [7]: 74% | Activity [8]: 100% | Activity [9]: 100% | Activity [10]: 67% | Activity [11]: 100% | Activity [12]: 100% | Activity [13]: 90% | Activity [14]: 100% | Activity [15]: 1.5% | Activity [16]: 34% | Activity [17]: 100% | Activity [18]: 14% | Activity [19]: 100% | Activity [20]: 97% | Activity [21]: 90% | Activity [22]: 87%
